Screens: PubChem BioAssay, several laboratories
Apaf1 inhib – blocks human Apaf-1 apoptosome activity; O14727; reconstituted apoptosome caspase-3 activity, DEVD-Rh110 fluorescence; inhibition, % at 20 µM; hit rate 0.71% among 330,000; AID 489030; active = inhibition of at least 40% at 20 µM
Target sequence (O14727 whole entry, looked up): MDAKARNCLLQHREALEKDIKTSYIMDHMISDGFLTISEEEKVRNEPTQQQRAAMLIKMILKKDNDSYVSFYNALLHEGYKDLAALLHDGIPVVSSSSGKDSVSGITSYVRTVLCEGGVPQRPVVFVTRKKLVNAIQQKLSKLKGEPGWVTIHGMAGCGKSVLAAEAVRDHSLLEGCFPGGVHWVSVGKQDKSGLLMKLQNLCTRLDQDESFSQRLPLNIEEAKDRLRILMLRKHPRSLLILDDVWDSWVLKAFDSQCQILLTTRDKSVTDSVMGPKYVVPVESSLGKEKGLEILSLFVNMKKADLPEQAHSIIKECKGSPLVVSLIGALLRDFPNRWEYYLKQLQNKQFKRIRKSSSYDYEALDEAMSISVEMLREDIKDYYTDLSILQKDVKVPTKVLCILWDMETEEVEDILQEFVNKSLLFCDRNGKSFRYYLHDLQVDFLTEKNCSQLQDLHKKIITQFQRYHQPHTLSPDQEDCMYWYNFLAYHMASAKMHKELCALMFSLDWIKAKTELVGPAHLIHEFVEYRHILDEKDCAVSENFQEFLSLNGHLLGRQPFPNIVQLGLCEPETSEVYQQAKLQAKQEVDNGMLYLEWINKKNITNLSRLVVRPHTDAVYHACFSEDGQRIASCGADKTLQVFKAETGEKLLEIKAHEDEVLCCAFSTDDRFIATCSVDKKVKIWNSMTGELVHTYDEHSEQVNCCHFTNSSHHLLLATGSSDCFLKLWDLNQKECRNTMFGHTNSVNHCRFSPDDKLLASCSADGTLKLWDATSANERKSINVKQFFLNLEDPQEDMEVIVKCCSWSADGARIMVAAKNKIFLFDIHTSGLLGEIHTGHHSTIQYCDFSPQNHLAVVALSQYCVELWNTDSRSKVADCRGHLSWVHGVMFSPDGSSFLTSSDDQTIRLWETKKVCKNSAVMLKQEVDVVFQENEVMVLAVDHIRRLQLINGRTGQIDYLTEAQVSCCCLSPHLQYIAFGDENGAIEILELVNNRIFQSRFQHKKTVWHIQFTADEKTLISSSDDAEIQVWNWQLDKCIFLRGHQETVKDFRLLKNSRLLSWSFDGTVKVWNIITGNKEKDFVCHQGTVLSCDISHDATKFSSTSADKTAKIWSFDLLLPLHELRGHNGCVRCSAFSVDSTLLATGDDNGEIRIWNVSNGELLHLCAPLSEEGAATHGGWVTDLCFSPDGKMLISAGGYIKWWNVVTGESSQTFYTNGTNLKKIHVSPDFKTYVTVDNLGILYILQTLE
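Material: reconstituted apoptosome with Apaf-1, cytochrome c, caspase-9, procaspase-3, dATP. Technique: Rh110 fluorescence intensity. Buffer or medium: pH 7.5 Hepes buffer with CHAPS, BSA, DTT. Times: 30 min plus 50 min, RT.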
UBC13 inh – inhibitors of human UBC13 polyubiquitin chain formation. TR-FRET. inhibition, % at 20 µM. hit rate 0.47% among 330,000. AID 485273; in the data active = inhibition above about 45%, passing the limit was not always enough; inconclusive = no clear call, values can overlap the other calls
PfM18AAP inh – blocks P. falciparum M18 aspartyl aminopeptidase. recombinant PfM18AAP, H-Glu-NHMec fluorogenic cleavage. inhibition, % at 7.35 µM. hit rate 1.2% among 290,000. AID 1822;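 active = inhibition above the campaign mean inhibition over all tested compounds plus 3 SD, cut at about 28% in these data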
ZTA counter – ZTA (EBV) inhibition in EBNA-1 counter-screen. inhibition, % at 11 µM. ZTA-DNA binding, fluorescence polarization. P03206. hit rate 0.15% among 320,000; in the data active = inhibition above about 33%
PfGluPho inh – PfG6PD (Plasmodium falciparum) enzyme inhibition | PfGluPho enzyme, NADPH resazurin-diaphorase fluorescence | inhibition, % at 20 µM | hit rate 0.78% among 350,000;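 active = inhibition reaching at least a set limit at 20 µM in the primary screen, cut at about 59% in these data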
EBNA-1 inhibitor – blocks EBNA-1 binding to DNA | EBNA-1 DNA binding, fluorescence polarization | inhibition, % at 14.8 µM | hit rate 0.34% among 300,000 | AID 1950; in the data active = inhibition above about 28%
PfGluPho conf – confirmation of Plasmodium falciparum G6PD inhibitors. shares compounds with PfGluPho inh. hit rate 34% among 2,400. recombinant PfGluPho, NADPH-diaphorase-resazurin fluorescence. inhibition, % at 20 µM;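 active = inhibition of at least 50% at 20 µM in any single replicate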
Diaph ctr 10uM – counter-screen for P. falciparum G6PD inhibitors: diaphorase inhibitors, oxidizers; hit rate 39% among 820; diaphorase-coupled resazurin reduction, fluorescence, NADPH 10 uM; AID 504862; shares compounds with PfGluPho inh; inhibition, % at 20 µM;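 active = average inhibition reaching 50% or more with the compound at 20 µM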;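 note: resorufin red fluorescence formed as diaphorase reduces resazurin using NADPH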
Diaphorase 30uM – diaphorase inhibition or oxidation at 30 uM NADPH; shares compounds with PfGluPho inh; Diaphorase/resazurin coupled assay, resorufin fluorescence; inhibition, % at 20 µM; hit rate 29% among 820;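 active = inhibition averaging 50% or more, tested at 20 µM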
A number is an active result; i = inactive; ? = inconclusive; nt = no result shown. Compounds with a hit are over-represented: about 2.9% of the library has one in this group of screens.

SMILES	Apaf1 inhib	UBC13 inh	PfM18AAP inh	ZTA counter	PfGluPho inh	EBNA-1 inhibitor	PfGluPho conf	others
COC(=O)/C=c1/sc2nc3ccccc3n2c1=O	i	i	i	i	74.7	i	i
O=C(CCCOc1ccc(Cl)cc1Cl)N/N=C/c1ccccc1	i	i	i	i	119.3	i	85.8	Diaph ctr 10uM=87.7;Diaphorase 30uM=71.1
C=C1CCN([C@H](C(=O)NCc2ccc(OC)cc2)C(C)C)S(=O)(=O)c2ccccc21	i	i	nt	i	i	i	nt
COc1cc(/C=N/N2CCN(c3ccccc3OC)CC2)ccc1OC(C)=O	i	i	i	i	i	i	nt
CCOC(=O)C(NC(=O)c1ccccc1)C(C)(C)SCc1ccccc1 (stereo unspecified)	nt	nt	nt	nt	i	nt	nt
Cc1ccc(Cc2c(-c3ccc(Cl)cc3)nc3ccc(Cl)cn23)cc1	nt	nt	nt	nt	86.2	nt	i
CCC(=O)Nc1ccc(N2CCOCC2)c(S(=O)(=O)Nc2ccc(Cl)cc2)c1	i	i	nt	i	61.0	nt	i
Cc1ccc(-n2nc3cc(C)c(N)cc3n2)cc1	i	i	i	i	i	i	nt
Cc1ccc(CCNc2ncnc(Cl)c2N)cc1	nt	nt	nt	nt	i	nt	nt
O=C(Nc1ccccc1N1CCOCC1)C1CCN(S(=O)(=O)c2ccc(F)cc2)CC1	i	i	i	i	i	i	nt
CCOC(=O)COc1cc(N)c(Cl)cc1Cl	i	i	i	i	i	i	nt
CN(c1ccc(C(=O)Nc2cccc(O)c2)cc1)S(=O)(=O)c1ccccc1	i	i	i	i	59	i	i
Cc1[nH]c2ccccc2c1/C=N/Nc1nncn1N	i	i	60.9	i	69.2	i	60.0	Diaph ctr 10uM=i;Diaphorase 30uM=i
Cc1ccc(S(=O)(=O)Nc2ccccc2N2CCOCC2)cc1	i	i	i	i	62	i	i
COc1cc(N)c2ncccc2c1Cl	nt	nt	nt	nt	60.1	nt	72.8	Diaph ctr 10uM=i;Diaphorase 30uM=i
COCCNC(=S)Nc1ccc(N2CCOCC2)c(S(=O)(=O)Nc2ccc(Cl)cc2)c1	nt	nt	nt	nt	91.7	nt	70.0	Diaph ctr 10uM=i;Diaphorase 30uM=i
O=c1[nH]c2ccccc2c2ccccc12	i	i	i	i	i	i	nt
O=C(O)c1ccc(NC2=C/C(=N/S(=O)(=O)c3cccs3)c3ccccc3C2=O)cc1	nt	nt	nt	nt	106.2	nt	101.2	Diaph ctr 10uM=84.9;Diaphorase 30uM=84.5
COc1ccc(-n2c(C)cc(C(=O)NC3CCCCC3)c2C)cc1	i	i	i	i	71	i	i
Cc1ccc(/C=N/NC(=O)CCCOc2ccc(Cl)cc2Cl)cc1	i	i	i	i	67.2	i	i
CN(CC(=O)N/N=C/c1ccc(F)cc1)S(=O)(=O)c1ccccc1	nt	nt	nt	nt	i	nt	nt
COc1ccc(NC(=O)c2ccc3[nH]c(C)c(C)c3c2)cc1	i	i	i	nt	68	nt	i
COc1ccccc1C(=O)Nc1ccc(OCC(=O)N2CC(C)OC(C)C2)cc1 (stereo unspecified)	i	i	nt	i	i	nt	nt
O=C(O)c1ccccc1N/N=C/C1=C(N2CCOCC2)C(=C\c2ccccc2)/CC1	i	i	i	i	i	i	nt
CCOC(=O)c1c(C)[nH]c(C)c1C(=O)COC(=O)c1cccs1	i	i	nt	nt	59.6	nt	i
SMILES	Apaf1 inhib	UBC13 inh	PfM18AAP inh	ZTA counter	PfGluPho inh	EBNA-1 inhibitor	PfGluPho conf	others
Cc1ccc(S(=O)(=O)N(C)C)cc1NC(=O)CSc1nc2ncc(Cl)cc2[nH]1	i	i	nt	nt	66	nt	52	Diaph ctr 10uM=i;Diaphorase 30uM=i
CN(CCCC(=O)Nc1ccc(OC(F)F)cc1)S(=O)(=O)c1ccc(F)cc1	i	i	i	i	i	i	nt
COc1cccc(/C=C2\CCC(C3CCCC3)C2=O)c1 (stereo unspecified)	i	i	i	i	i	i	nt
CC(SCC(=O)Nc1ccccc1)c1nc2ccccc2c(=O)[nH]1 (stereo unspecified)	i	i	i	i	60.4	i	51.2	Diaph ctr 10uM=i;Diaphorase 30uM=i
CCCC(=O)N1CCN(c2ccc(NC(=O)c3cccs3)cc2)CC1	i	i	i	i	i	i	nt
COc1ccccc1CN(Cc1nc2ccccc2c(=O)[nH]1)S(=O)(=O)c1ccc2ccccc2c1	i	i	i	i	59.5	i	i
Cc1cccc(N=N/C(=C\O)C(=O)c2cccs2)c1	i	i	i	i	i	i	nt
Cc1cccc(NC(=O)c2sc3nc(-c4ccccc4)cn3c2C)n1	i	i	i	i	61	i	i
CCCCNC(=O)CCCCC(=O)N/N=C/c1cccc(Cl)c1	i	i	i	i	65.0	i	i
C=CCc1cccc(/C=N/NC(=O)c2ccccc2Br)c1O	i	i	i	i	74.7	i	i
COc1cc(C(=O)N(Cc2ccccc2)c2cccc(C)c2)ccc1OC(F)F	i	i	i	i	i	i	nt
Cc1ccccc1OCC(=O)N/N=C/c1cn(C)c2ccccc12	i	i	i	i	64	i	i
COc1ccc(-c2c(C#N)c(SCC(N)=O)nc3c2CCCC3)cc1	i	i	i	i	i	i	nt
CCc1ccccc1N1CSC2=C(C#N)C(c3cc(OC)c(OC)cc3OC)CC(=O)N2C1 (stereo unspecified)	43	i	37	i	67	i	i
COc1ccc(NC(C)C(=O)N/N=C/c2cc(Br)ccc2OC)cc1 (stereo unspecified)	i	i	i	i	86	i	62	Diaph ctr 10uM=i;Diaphorase 30uM=i
COc1ccc(OC)c(-c2c3c([nH]c(=S)c2C#N)CCCC3)c1	i	?	i	i	61	i	i
CC(=O)Nc1cccc(NC(=O)c2ccc3[nH]c(C)c(C)c3c2)c1	i	i	i	i	78	i	i
COc1ccc(Nc2cc(C)c3ccc(O)cc3n2)cc1	i	i	i	i	72	i	i
COc1cc(/C=N/NC(=O)c2ccc(CN3C(=O)c4cccc5cccc3c45)cc2)cc(OC)c1O	i	i	i	i	64	i	i
NC(=O)c1cc[n+](Cc2ccccc2Cl)cc1	i	i	i	i	i	i	nt
CCCNC(=O)N1C2=NC(C(=O)OC)=C(C(=O)OC)[C@@H]3N(Cc4ccccc4)c4ccccc4[C@]23C[C@H]1CO	i	i	nt	i	i	i	nt
COc1ccc(OC)c(/C=N/NC(=O)CCCC(=O)Nc2cccc(Br)c2)c1	i	i	i	i	75	i	i
Cc1cccc(S(=O)(=O)Nc2cc(Cl)ccc2N2CCOCC2)c1	i	i	nt	nt	87	nt	i
O=C(c1cccc(F)c1)N1CCN(C(=O)c2cc3ncc(Br)cn3n2)CC1	i	i	i	i	i	i	nt
Cc1ccc(CNC(=O)CN(c2ccc(Cl)cc2)S(C)(=O)=O)cc1	i	i	i	i	i	i	nt
Cc1ccc(/C=[N+](\[O-])c2ccc(N(C)C)cc2)c2nsnc12	i	i	31	nt	64	nt	i
